Experimental data from ChEMBL document CHEMBL1131468, “Rigid phencyclidine analogues. Binding to the phencyclidine and sigma 1 receptors” (J Med Chem, 1998).

Tests used:
[1] = biological target: Sigma non-opioid intracellular receptor 1 (Rattus norvegicus, UniProt Q9R0C9); assay: Inhibition of [3H]NANM binding to sigma receptor obtained from tissue homogenate preparation of fresh whole rat brain minus cerebellum; type: tissue-based
How it was run: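 Radioligand displacement in homogenate of fresh whole rat brain minus cerebellum. The PCP site was labelled with [3H]TCP and the sigma site with [3H]NANM. IC50 values were read from inhibition curves and converted to Ki with the Cheng-Prusoff equation. Experiments were run in triplicate and reported as mean ± standard deviation of three experiments.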

[2] = Inhibition of [3H]-TCP binding to PCP receptor obtained from tissue homogenate preparation of fresh whole rat brain minus cerebellum

Sigma non-opioid intracellular receptor 1, sequence (Q9R0C9 whole entry): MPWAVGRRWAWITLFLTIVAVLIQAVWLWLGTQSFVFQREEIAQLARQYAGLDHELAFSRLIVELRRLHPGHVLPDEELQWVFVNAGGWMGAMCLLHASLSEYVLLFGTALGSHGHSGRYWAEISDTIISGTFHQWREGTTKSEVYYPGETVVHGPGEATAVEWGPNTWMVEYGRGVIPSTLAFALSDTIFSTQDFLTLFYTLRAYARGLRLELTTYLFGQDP

## c1ccc2c(c1)C1CCCCC21N1CCCCC1 (stereo not given)
[1]
  IC50: 330 nM

## c1ccc2c(c1)C1CCC2(N2CCCCC2)CC1
[1]
  IC50: 319 nM

## O=C(OCCN1CCOCC1)C1(c2ccccc2)CCCCC1
[1]
  IC50: 44 nM

## c1ccc2c(c1)C1CCC2(N2CCCCC2)C1 (stereo not given)
[1]
  IC50: 365 nM

## c1ccc(C2(N3CCCCC3)CCCCC2)cc1 [PHENCYCLIDINE]
[2]
  IC50: 91 nM
